Measurements reported in article PMC5361402 (Diabetes, 2014).

How the values were obtained:
[1] = cited from earlier work
[2] = tested on: patients with type 1 and type 2 diabetes; conditions: phase II, patients previously treated with other basal insulins; cited from earlier work
[3] = cited from earlier work; remark: listed apart in the source
conscious dogs = assay: Euglycemic clamp with tracer and hepatic balance measurements in conscious dogs; assay type: in vivo, dog; conditions: control group (regular human insulin 0.11 nmol/kg/h iv, n=6)
In short: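 Conscious dogs had 30 min of basal sampling (90–120 min), then a 5-h euglycemic clamp (120–420 min). Somatostatin and regular human insulin (no priming dose) were given by peripheral vein, glucagon intraportally at basal 0.5 ng ⋅ kg−1 ⋅ min−1, and glucose infused to hold euglycemia. [3H]glucose tracer; Ra from Mari circulatory model; hepatic organ-balance calculations; triglycerides assayed spectrophotometrically; n = 6.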

[4] = Plasma insulin / serum LY concentrations and organ extraction during the clamp; assay type: in vivo, dog
[5] = regular insulin 0.11 nmol/kg/h iv during the clamp, dog

Q: Which “T1/2 relative to that of glargine” value [1] does the source give for insulin degludec here?
A: approximately two times

Q: For insulin glargine, which Body weight change [2] is on record?
A: modest weight gain

Q: With “insulin: endogenously secreted insulin to which the liver is exposed” as the substance, how does the “Hepatic extraction of the insulin to which the liver is exposed” value [3] read?
A: 50–60%

Q: What does the source list for “regular insulin: regular human insulin infused via peripheral vein in the control group”?
A: Change from baseline in net hepatic glucose balance by 420 min (conscious dogs): 10.3 ± 1.4 µmol ⋅ kg^-1 ⋅ min^−1; Fall of arterial plasma triglyceride concentration below baseline by 420 min (conscious dogs): ~ 40%; Increase in non-HGU over the basal rate in the final hour (conscious dogs): 11.1 ± 4.5 µmol ⋅ kg^−1 ⋅ min^−1; Time to NEFA nadir after the start of the clamp period (conscious dogs): ≤ 90 min; Nadir of NEFA concentrations (conscious dogs; arterial plasma): 271 ± 57 µmol/L; Fall from basal in endogenous glucose Ra by the final hour (conscious dogs; tracer-determined): 8.9 ± 1.9 µmol ⋅ kg^−1 ⋅ min^−1; Portal vein insulin concentration during the clamp ([4]; control group (regular human insulin 0.11 nmol/kg/h iv, n=6)): ~ 50 % of basal; Fractional hepatic extraction [4, 5]: 50 ± 3%; Fractional renal extraction [4, 5]: 61 ± 3%
